# Assay results collected from several papers.
# Protocols differ between the studies behind these lines.
# Target: TGF-beta receptor type-1 (TGFBR1, Homo sapiens, UniProt P36897)
SMILES,assay,setting,quantity,result
Cc1cccc(-c2[nH]c(C(C)(C)C)nc2-c2ccc3c(c2)OCO3)n1,cell-free assay,0.5 µM,remaining signal,35.8%
Fc1ccc(-c2ncn(-c3ccc(-c4ccccc4)cc3)c2-c2ccncc2)cc1,"cell-free assay, TR-FRET",1 µM,inhibition,15%
O=C(Nc1cnn(-c2csc(C(=O)NC3COC3)c2)c1)Nc1c(F)cccc1Cl,"enzyme activity, inhibitor",5 µM,remaining activity,97.4%
CO[C@@H](C)c1c(Nc2ccc([C@@H](N(C)C(=O)C3CCS(=O)(=O)CC3)C(F)(F)F)cc2)cnc2cc(Cl)nn12,"cell-free assay, competition with immobilised ligand",1 µM,remaining binding,95%
CC(C)(C)c1nc2c(s1)c1nc(N)ncc1c1ccc(NS(=O)(=O)c3c(F)cccc3F)c(F)c12,"enzyme activity, inhibitor, radiometric",1 µM,remaining activity,102%
Fc1ccc(-c2ncn(-c3ccccc3)c2-c2ccncc2)cc1,"cell-free assay, TR-FRET",1 µM,inhibition,31%
CS(=O)(=O)Nc1cccc(-c2csc(NC(=O)CSc3nc4nccnc4c(=O)n3CCc3ccccc3)n2)c1,"enzyme activity, inhibitor",10 µM,inhibition,5%
Fc1ccc(-c2c(-c3ccncc3)ncn2-c2ccc(-c3ccccc3)cc2)cc1,"cell-free assay, TR-FRET",1 µM,inhibition,21%
Cc1cc(NC(=O)c2cccc3cc(-c4cccc5[nH]nc(N)c45)ccc23)ccc1F,"enzyme activity, inhibitor",0.1 µM,activity vs control,120%
CCCOc1ccc([C@@H]2[C@@H](C(=O)O)[C@H](c3ccc4c(c3)OCO4)CN2CC(=O)Nc2c(CC)cccc2CC)cc1,"cell-free assay, competition with immobilised ligand",1 µM,remaining binding,64%
Nc1ncnc2occ(-c3ccc(NC(=O)Nc4cc(C(F)(F)F)ccc4F)cc3)c12,cell-free assay,20 µM,remaining signal,52%
C[S+]([O-])c1ccc(-c2nc(-c3ccncc3)c(-c3ccc(F)cc3)[nH]2)cc1 (stereo not shown),cell-free assay,0.5 µM,remaining signal,101%
CCCCN(CCCC)C(=O)CN1C[C@H](c2cc(OC)c3c(c2)OCO3)[C@@H](C(=O)O)[C@@H]1CC(C)(C)CCC,"cell-free assay, competition with immobilised ligand",1 µM,remaining binding,98.6%
COc1cccc(F)c1Cn1cnc(-c2ccc(F)cc2)c1-c1ccncc1,"cell-free assay, TR-FRET",1 µM,inhibition,20%
CN1CC(Oc2cnc(C#N)cc2-c2ccn3nc(NC(=O)C4CC4)cc3c2)C1,"enzyme activity, inhibitor",1 µM,inhibition,-9%
COc1cc(-c2cc(-c3ccc(N4CCNCC4)cc3)cnc2C)cc(OC)c1OC,"enzyme activity, inhibitor",1 µM,inhibition,32%
CC(C)(O)[C@H]1CC[C@H](Nc2ccc3ncc(-c4cccc(C(F)(F)F)c4)n3n2)CC1,"enzyme activity, inhibitor",1 µM,remaining activity,108%
CO[C@H]1CC[C@H](CNc2ccc(S(=O)(=O)NC(=O)c3ccc(N4CCN(CC5=C(c6ccc(Cl)cc6)CC(C)(C)CC5)CC4)cc3Oc3cnc4[nH]ccc4c3)cc2[N+](=O)[O-])CC1,"cell-free assay, competition with immobilised ligand",1 µM,remaining binding,84%
N#CCCc1ccc2c(c1)-c1[nH]c3ccc([N+](=O)[O-])cc3c1CC(=O)N2,cell-free assay,0.5 µM,remaining signal,103%
C=CC(=O)Nc1cc(Nc2nccc(Nc3cc(Cl)c(F)cc3C(C)(C)O)n2)c(OC)cc1N1CC[C@@H](N(C)C)C1,"enzyme activity, inhibitor",1 µM,inhibition,42%
C[C@H](c1cccc(C#N)c1)n1cc(Cl)cc(C(N)=O)c1=N,"cell-free assay, competition with immobilised ligand",1 µM,remaining binding,100%
O=C1Nc2ccc(Cl)cc2C1=Cc1cc(Cl)c(O)c(Cl)c1,cell-free assay,0.5 µM,remaining signal,102%
COc1ccc2c(c1)O[C@@H](c1ccc(OC)c(OC)c1)C[C@H]2NC(=O)C1(c2ccc3c(c2)OC(F)(F)O3)CC1,"cell-free assay, competition with immobilised ligand",1 µM,remaining binding,100%
Cc1ccc(NC(=O)c2ccc(C)c(C(F)(F)F)c2)cc1C#Cc1nn(C2CCC(O)CC2)c2ncnc(N)c12 (stereo not shown),cell-free assay,10 µM,remaining signal,105%
O=C(O)c1cc(-c2ccc(C3CCNCC3)cc2)c2ccc(-c3ccc(C(F)(F)F)cc3)cc2c1,"cell-free assay, competition with immobilised ligand",1 µM,remaining binding,81%
Fc1ccc(-c2c(-c3ccncc3)ncn2-c2ccccc2)cc1,"cell-free assay, TR-FRET",1 µM,inhibition,21%
CN(C)c1ncnc(-c2ccc3nc(Nc4cc(CN5CCN(C(=O)CC(F)(F)F)CC5)ccn4)[nH]c3c2)c1Cl,"cell-free assay, competition with immobilised ligand",1 µM,remaining binding,100%
Cc1ccc(NC(=O)c2ccc(CN3CCN(C)CC3)cc2)cc1Nc1nc(-c2cccnc2)cs1,cell-free assay,0.5 µM,remaining signal,98.5%
